Reference: ChEMBL document CHEMBL1124663, “Design, synthesis, antineoplastic activity, and chemical properties of bis(carbamate) derivatives of 4,5-bis(hydroxymethyl)imidazole” (J Med Chem, 1989)

Columns and labels:
Mus musculus [1] = assay: Body Weight Difference (BWD) of test animals administered with 100 mg/kg compound is determined on day 5 for P388 tumor cells; assay type: functional
Summary of the method: (§1)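 P388 leukaemia: about 10^6 cells in ascitic fluid inoculated ip on day 0 (CD2F1 mice). Compound given ip in normal saline as a freshly prepared solution or suspension, once daily on days 1–5. Treated-minus-control body weight difference in g, taken as day 5 minus day 1 weight. Groups of six.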

Mus musculus [2] = assay: Body Weight Difference (BWD) of test animals administered with 200 mg/kg compound is determined on day 5 for P388 tumor cells; assay type: functional; summary of the method: as §1
Mus musculus [3] = assay: Body Weight Difference (BWD) of test animals administered with 400 mg/kg compound is determined on day 5 for P388 tumor cells; assay type: functional; summary of the method: as §1
Mus musculus [4] = assay: Toxicity day evaluation was carried out on day 5 for animal dosed with 100 mg/kg compound; 6/6; assay type: organism-based; design: dose 100 mg/kg; conditions: in vivo
Mus musculus [5] = assay: Ability of 400 mg/kg of compound to kill tumor cells in mice is expressed as the log of the tumor cell population at the onset of treatment minus the log of the tumor cell population at the end of treatment; assay type: functional
Mus musculus [6] = assay: Toxicity day evaluation was carried out on day 5 for animal dosed with 200 mg/kg compound; 6/6; assay type: organism-based; design: dose 200 mg/kg; conditions: in vivo
Mus musculus [7] = assay: Toxicity day evaluation was carried out on day 5 for animal dosed with 50 mg/kg compound; 6/6; assay type: organism-based; design: dose 50 mg/kg; conditions: in vivo
Mus musculus [8] = assay: Body Weight Difference (BWD) of test animals administered with 50 mg/kg compound is determined on day 5 for P388 tumor cells; assay type: functional; summary of the method: as §1
Mus musculus [9] = assay: Ability of 200 mg/kg of compound to kill tumor cells in mice is expressed as the log of the tumor cell population at the onset of treatment minus the log of the tumor cell population at the end of treatment; assay type: functional
Mus musculus [10] = assay: Toxicity day evaluation was carried out on day 5 for animal dosed with 400 mg/kg compound; 6/6; assay type: organism-based; design: dose 400 mg/kg; conditions: in vivo
Mus musculus [11] = assay: Toxicity day evaluation was carried out on day 5 for animal dosed with 200 mg/kg compound; 5/5; assay type: organism-based; design: dose 200 mg/kg; conditions: in vivo
Mus musculus [12] = assay: Body Weight Difference (BWD) of test animals with P388 administered with 50 mg/kg compound is determined; assay type: functional; summary of the method: as §1
Mus musculus [13] = assay: Body Weight Difference (BWD) of test animals with P388 administered with 100 mg/kg compound is determined; assay type: functional; summary of the method: as §1
Mus musculus [14] = assay: Toxicity day evaluation was carried out on day 5 for animal dosed with 25 mg/kg compound; 5/5; assay type: organism-based; design: dose 25 mg/kg; conditions: in vivo
Mus musculus [15] = assay: The percent of the median survival time of test mice compared to control mice is determined for mice administered with 200 mg/kg compound; assay type: functional
Mus musculus [16] = assay: The percent of the median survival time of test mice compared to control mice is determined for mice administered with 12.5 mg/kg compound; assay type: functional
Mus musculus [17] = assay: Body Weight Difference (BWD) of test animals with P388 administered with 12.5 mg/kg compound is determined; assay type: functional; summary of the method: as §1
Mus musculus [18] = assay: Body Weight Difference (BWD) of test animals with P388 administered with 25 mg/kg compound is determined; assay type: functional; summary of the method: as §1
Mus musculus [19] = assay: Toxicity day evaluation was carried out on day 5 for animal dosed with 100 mg/kg compound; 5/5; assay type: organism-based; design: dose 100 mg/kg; conditions: in vivo
Mus musculus [20] = assay: Toxicity day evaluation was carried out on day 5 for animal dosed with 50 mg/kg compound; 5/5; assay type: organism-based; design: dose 50 mg/kg; conditions: in vivo
Mus musculus [21] = assay: Toxicity day evaluation was carried out on day 5 for animal dosed with 12.5 mg/kg compound; 5/5; assay type: organism-based; design: dose 12.5 mg/kg; conditions: in vivo
Mus musculus [22] = assay: Body Weight Difference (BWD) of test animals with P388 administered with 200 mg/kg compound is determined; assay type: functional; summary of the method: as §1
Mus musculus [23] = assay: The percent of the median survival time of test mice compared to control mice is determined for mice administered with 25 mg/kg compound; assay type: functional
Mus musculus [24] = assay: Toxicity day evaluation was carried out on day 5 for animal dosed with 100 mg/kg compound. Number of animals in initial test groups were 5; assay type: organism-based; design: dose 100 mg/kg; conditions: in vivo
Mus musculus [25] = assay: Toxicity day evaluation was carried out on day 5 for animal dosed with 12.5 mg/kg compound. Number of animals in initial test groups were 5; assay type: organism-based; design: dose 12.5 mg/kg; conditions: in vivo
Mus musculus [26] = assay: Toxicity day evaluation was carried out on day 5 for animal dosed with 50 mg/kg compound. Number of animals in initial test groups were 5; assay type: organism-based; design: dose 50 mg/kg; conditions: in vivo
Mus musculus [27] = assay: The percent of the median survival time of test mice compared to control mice is determined for mice administered with 12.5 mg/kg compound.; assay type: functional
Mus musculus [28] = assay: Toxicity day evaluation was carried out on day 5 for animal dosed with 200 mg/kg compound. Number of animals in initial test groups were 5; assay type: organism-based; design: dose 200 mg/kg; conditions: in vivo
Mus musculus [29] = assay: Toxicity day evaluation was carried out on day 5 for animal dosed with 25 mg/kg compound. Number of animals in initial test groups were 5; assay type: organism-based; design: dose 25 mg/kg; conditions: in vivo
Mus musculus [30] = assay: Toxicity day evaluation was carried out on day 5 for animal dosed with 25 mg/kg compound; 6/6; assay type: organism-based; design: dose 25 mg/kg; conditions: in vivo
Mus musculus [31] = assay: Body Weight Difference (BWD) of test animals administered with 25 mg/kg compound is determined on day 5 for P388 tumor cells; assay type: functional; summary of the method: as §1
Mus musculus [32] = assay: Toxicity day evaluation was carried out on day 5 for animal dosed with 12.5 mg/kg compound; 6/6; assay type: organism-based; design: dose 12.5 mg/kg; conditions: in vivo
Mus musculus [33] = assay: The percent of the median survival time of test mice compared to control mice is determined for mice administered with 400 mg/kg compound; assay type: functional
Mus musculus [34] = assay: The percent of the median survival time of test mice compared to control mice is determined for mice administered with 50 mg/kg compound; assay type: functional
Mus musculus [35] = assay: Toxicity day evaluation was carried out on day 5 for animal dosed with 200 mg/kg compound; 5/6; assay type: organism-based; design: dose 200 mg/kg; conditions: in vivo
Mus musculus [36] = assay: Ability of 25 mg/kg of compound to kill tumor cells in mice is expressed as the log of the tumor cell population at the onset of treatment minus the log of the tumor cell population at the end of treatment; assay type: functional
Mus musculus [37] = assay: Body Weight Difference (BWD) of test animals administered with 12.5 mg/kg compound is determined on day 5 for P388 tumor cells; assay type: functional; summary of the method: as §1
Mus musculus [38] = assay: The percent of the median survival time of test mice compared to control mice is determined for mice administered with 100 mg/kg compound; assay type: functional
Mus musculus [39] = assay: The percent of the median survival time of test mice compared to control mice is determined for mice administered with 50 mg/kg compound.; assay type: functional
Mus musculus [40] = assay: Ability of 12.5 mg/kg of compound to kill tumor cells in mice is expressed as the log of the tumor cell population at the onset of treatment minus the log of the tumor cell population at the end of treatment.; assay type: functional
Mus musculus [41] = assay: Ability of 50 mg/kg of compound to kill tumor cells in mice is expressed as the log of the tumor cell population at the onset of treatment minus the log of the tumor cell population at the end of treatment.; assay type: functional
Mus musculus [42] = assay: The percent of the median survival time of test mice compared to control mice is determined for mice administered with 400 mg/kg compound.; assay type: functional
Mus musculus [43] = assay: Ability of 25 mg/kg of compound to kill tumor cells in mice is expressed as the log of the tumor cell population at the onset of treatment minus the log of the tumor cell population at the end of treatment.; assay type: functional
Mus musculus [44] = assay: Toxicity day evaluation was carried out on day 5 for animal dosed with 400 mg/kg compound; 3/6; assay type: organism-based; design: dose 400 mg/kg; conditions: in vivo
Mus musculus [45] = assay: Ability of 200 mg/kg of compound to kill tumor cells in mice is expressed as the log of the tumor cell population at the onset of treatment minus the log of the tumor cell population at the end of treatment.; assay type: functional
Mus musculus [46] = assay: Ability of 100 mg/kg of compound to kill tumor cells in mice is expressed as the log of the tumor cell population at the onset of treatment minus the log of the tumor cell population at the end of treatment.; assay type: functional

Row | Compound | BWD (Mus musculus [1]) | BWD (Mus musculus [2]) | BWD (Mus musculus [3]) | Survivors / animals tested (Mus musculus [4]) | Survivors / animals tested (Mus musculus [6]) | Survivors / animals tested (Mus musculus [7]) | BWD (Mus musculus [8]) | Survivors / animals tested (Mus musculus [10]) | T/C (Mus musculus [15]) | Survivors / animals tested (Mus musculus [30]) | BWD (Mus musculus [31]) | Survivors / animals tested (Mus musculus [32]) | BWD (Mus musculus [37]) | T/C (Mus musculus [39]) | other results
1 | CNC(=O)OCc1nc(SC)n(Cc2ccccc2)c1COC(=O)NC | 0.4 g | -0.4 g | -1.2 g | 6 | 6 | 6 | 0.9 g | 6 |  |  |  |  |  |  | KE (Mus musculus [5]): -0.71; KE (Mus musculus [9]): -0.44
2 | CNC(=O)OCc1ncn(-c2ccccc2)c1COC(=O)NC |  |  |  |  |  |  |  |  | 99% |  |  |  |  |  | Survivors / animals tested (Mus musculus [11]): 5; BWD (Mus musculus [12]): -0.8 g; BWD (Mus musculus [13]): -0.4 g; Survivors / animals tested (Mus musculus [14]): 5; T/C (Mus musculus [16]): 99%; BWD (Mus musculus [17]): -0.4 g; BWD (Mus musculus [18]): 0.2 g; Survivors / animals tested (Mus musculus [19]): 5; Survivors / animals tested (Mus musculus [20]): 5; Survivors / animals tested (Mus musculus [21]): 5; BWD (Mus musculus [22]): -1.2 g; T/C (Mus musculus [23]): 95%
3 | CNC(=O)OCc1nc(-c2ccccc2)n(C)c1COC(=O)NC |  |  |  |  |  |  |  |  |  |  |  |  |  |  | Survivors / animals tested (Mus musculus [24]): 5; BWD (Mus musculus [12]): -0.8 g; Survivors / animals tested (Mus musculus [25]): 5; BWD (Mus musculus [13]): -1 g; BWD (Mus musculus [17]): -0.2 g; BWD (Mus musculus [18]): 0 g; Survivors / animals tested (Mus musculus [26]): 5; T/C (Mus musculus [27]): 98%; Survivors / animals tested (Mus musculus [28]): 5; BWD (Mus musculus [22]): -2.2 g; Survivors / animals tested (Mus musculus [29]): 5
4 | CSc1nc(COC(=O)NC(C)C)c(COC(=O)NC(C)C)n1-c1ccccc1 | -2 g | -2.8 g | -4.8 g | 6 |  | 6 | 0.3 g | 6 | 90% | 6 | 0.6 g | 6 | -0.2 g |  | T/C (Mus musculus [33]): 100%; T/C (Mus musculus [34]): 95%; Survivors / animals tested (Mus musculus [35]): 5; KE (Mus musculus [36]): -1.55; KE (Mus musculus [9]): -1.64; T/C (Mus musculus [38]): 97%
5 | CC(C)NC(=O)OCc1ncn(-c2ccccc2)c1COC(=O)NC(C)C | 0.6 g | 0.2 g | -2.3 g | 6 | 6 | 6 | 0.8 g | 6 | 90% | 6 | -0.1 g | 6 | -0.4 g | 97% | T/C (Mus musculus [33]): 90%; T/C (Mus musculus [38]): 91%
6 | CSc1nc(COC(=O)NC(C)C)c(COC(=O)NC(C)C)n1C | -1.2 g | -1.8 g | -3.4 g | 6 | 6 | 6 | 0 g | 6 |  | 6 | 0.4 g | 6 | 2.6 g | 130% | KE (Mus musculus [40]): -1.4; KE (Mus musculus [41]): -0.56; T/C (Mus musculus [42]): 70%; KE (Mus musculus [43]): -0.91
7 | CSc1nc(COC(=O)NC(C)C)c(COC(=O)NC(C)C)n1Cc1ccccc1 | -0.3 g | -2.2 g | -3.2 g | 6 | 6 | 6 | -0.5 g |  |  | 6 | -1.5 g | 6 | -0.2 g | 110% | Survivors / animals tested (Mus musculus [44]): 3; KE (Mus musculus [45]): -0.32; KE (Mus musculus [46]): -0.39; T/C (Mus musculus [27]): 98%; KE (Mus musculus [41]): -0.42
